This is a sample that favours compounds with a hit; in the whole collection about 8.9% have one here.
HSV replic up: enhancers of HSV replication in host cells, fold increase, host cell viability | HSV replication augmentation in cells | maximum fold increase | hit rate 0.005% among 220,000 | AID 1956, 2009; in the data active means maximum fold increase above about 1.5; tested in PC3 cells
Dynein transport: inhibitors of GR-EGFP nuclear translocation, primary screen, dynein cargo transport inhibitor project, imaging, high-content, 3617.4 mouse cells; test concentration mostly 20 µM; stimulated with dexamethasone, 1 µM; active compounds read low; z-score, hits read low; hit rate 0.47% among 220,000; AID 1381, 2008;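 active means plate z-score of nuclear minus cytoplasmic receptor signal below a set negative limit, without overly bright fluorescence or cell loss, cut at about -3.5 in these data, passing the limit was not always enough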;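 further: z-score of nuclear minus cytoplasmic ring GR-EGFP intensity difference per well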
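Buffer or medium: tet-free medium with charcoal-stripped serum / Also added: dexamethasone agonist, 1.0 µM final, for 30 min / Timing: induction 48 h, compound 1 h, agonist 30 min / Measured by: high-content fluorescence imaging after fixation / Read-out: nuclear-to-cytoplasmic GR-EGFP distribution per well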
L major viab: Leishmania major promastigote growth inhibition, primary screen; Leishmania major promastigotes, resazurin fluorescence viability; inhibition, % at 10 µM; hit rate 9% among 200,000; AID 1063, 2008; in the data active means inhibition above about 50%;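 further: promastigotes grown with compound for 44 hours at 28 °C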
b-catenin transl: modulators of beta-catenin nuclear translocation, primary screen, imaging, HeLa cells, immunofluorescence, high-content | nuclear translocation activity, % at 5 µM | hit rate 0.3% among 190,000 | AID 1665, 2009;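 active means nuclear translocation activity above 50% at 5 µM, with a well cell count of 50 or more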;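 further: per-cell ratio of nuclear to cytoplasmic median beta-catenin stain intensity; plate controls were DMSO negative control for no effect and GSK-3 inhibitor IX positive control for full effect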
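assay system = human HeLa cells, endogenous beta-catenin | times = compound treatment 24 h, 37°C, 5% CO2 | detection = Anti-beta-catenin immunofluorescence on PFA-fixed, Triton-permeabilized cells, DAPI nuclei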
MT stabilizer: microtubule stabilizers in HeLa cells, primary screen, imaging, high-content imaging | HeLa tubulin immunostaining HCS, 24 h; share of cells brighter than vehicle mean+2SD | % tubulin-high responders, % at 10 µM | hit rate 0.83% among 200,000 | AID 2205, 2009;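 active means plate Z-score above 3 for both tubulin-high and condensed-nucleus cell shares, with cell loss under 80%, at 10 µM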;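 further: anti alpha tubulin signal scored within the nucleus-defined area of each cell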
Active calls of the source: *.

Results for Brc1cccc(OCCn2ccnc2)c1 ?
HSV replic up: inactive; Dynein transport: 0.29; L major viab: 15; MT stabilizer: 1

How did COc1ccccc1Cn1c(=O)c2ccccc2n2c(Sc3ncnc4sccc34)nnc12 do in these assays?
HSV replic up: inactive; Dynein transport: 0.39; L major viab: 89*; b-catenin transl: -1; MT stabilizer: 17

What do the screens show for `COc1ccc(N2CCN(CC(=O)c3c[nH]c4ccccc34)CC2)cc1`?
HSV replic up: inactive; Dynein transport: -0.5; b-catenin transl: -1

Results for CCN(CC)c1ccc(-c2nn3c(-c4cccnc4)nnc3s2)cc1 ?
Dynein transport: -1.1; L major viab: 20; b-catenin transl: 6; MT stabilizer: 38*

What do the screens show for `c1ccc2c(C3=NNC(=NC4CCCCC4)SC3)c[nH]c2c1`?
HSV replic up: inactive; Dynein transport: 0.41; L major viab: 93*; b-catenin transl: 0; MT stabilizer: 2

Results for CCCCOc1ccc2c(c1)/C(=C(\C(Cl)=C(Cl)Cl)[N+](=O)[O-])N2 ?
HSV replic up: inactive; Dynein transport: -0.26; L major viab: 9; b-catenin transl: 0; MT stabilizer: 9.9*

What do the screens show for `CCC1CCCCN1c1ccc([N+](=O)[O-])cc1/C=N/NC(=O)Cn1c2ccccc2c(=O)c2ccccc21` (centres undefined)?
HSV replic up: inactive; Dynein transport: -0.058; L major viab: 51*; b-catenin transl: -5; MT stabilizer: 2

Results for Cc1ccc(Cn2ccc(NC(=O)c3nn(C)cc3Cl)n2)cc1 ?
HSV replic up: inactive; Dynein transport: -0.25; L major viab: 6; b-catenin transl: 0; MT stabilizer: 3

How did O=C(NC(=S)Nc1ccc(CN2CCOCC2)cc1)c1ccc([N+](=O)[O-])cc1Cl do in these assays?
HSV replic up: inactive; Dynein transport: -0.0053; L major viab: 100*; b-catenin transl: -3; MT stabilizer: 4

What do the screens show for `CCN(CC)c1ccc(NC(=O)Cn2c(C(C)NC(=O)c3ccccc3)nc3ccccc32)cc1` (centres undefined)?
HSV replic up: inactive; Dynein transport: 1.1; L major viab: 3; b-catenin transl: -1; MT stabilizer: 5

How did CCCn1nnnc1NCc1ccccc1OCc1cccs1 do in these assays?
HSV replic up: inactive; Dynein transport: -0.97; L major viab: 7; b-catenin transl: 1; MT stabilizer: 3

How did CCCCc1nc2ccccc2c(=O)n1NC(=O)c1c(O)c2c(n(CC(C)C)c1=O)CCCC2 do in these assays?
HSV replic up: inactive; Dynein transport: 1.9; L major viab: 49; b-catenin transl: -4; MT stabilizer: 9

What do the screens show for `CCOC(=O)c1ccc(NC(=O)CSc2nc3ncccc3[nH]2)cc1`?
HSV replic up: inactive; Dynein transport: -0.047; L major viab: 63*; b-catenin transl: -2; MT stabilizer: 2

Results for CCOc1cc(/C=C(\C#N)C(=O)NCC2CCCO2)ccc1O (centres undefined) ?
HSV replic up: inactive; Dynein transport: -0.49; L major viab: 64*; b-catenin transl: 0; MT stabilizer: 3

What do the screens show for `O=C(CN1C(=O)NC2(CCCC2)C1=O)N1CCN(S(=O)(=O)c2ccccc2)CC1`?
HSV replic up: inactive; Dynein transport: 0.55; L major viab: 6; b-catenin transl: -2; MT stabilizer: 5

How did CC(C)c1ccccc1NC(=O)COC(=O)c1c2c(nc3ccccc13)CCN(Cc1ccccc1)C2 do in these assays?
HSV replic up: inactive; Dynein transport: -0.3; L major viab: 46; MT stabilizer: 2

What do the screens show for `CCOC(=O)C1(Cc2cccc(OC)c2)CCN(Cc2cccnc2)CC1`?
HSV replic up: inactive; Dynein transport: 0.26; L major viab: 55*; b-catenin transl: 0; MT stabilizer: 2

How did O=C(C1CCCN(Cc2ccc3c(c2)OCO3)C1)N1CCCC1 (centres undefined) do in these assays?
HSV replic up: inactive; Dynein transport: -0.74; L major viab: 46; b-catenin transl: 2; MT stabilizer: 6

What do the screens show for `CC(C)=CCCC(C)CN1CCC(N2CCC(C(=O)N3CCCC3)CC2)CC1` (centres undefined)?
HSV replic up: inactive; Dynein transport: -0.43; L major viab: 73*; b-catenin transl: -2; MT stabilizer: 2

Results for Cc1ccc(C2=Nc3ccc(Br)cc3C(c3ccncc3)=NN2)cc1 ?
HSV replic up: inactive; Dynein transport: -0.46; L major viab: 85*; b-catenin transl: 0; MT stabilizer: 2

What do the screens show for `COC(=O)c1ccccc1NC(=O)c1cn(-c2ccc(C)c(C)c2)c(=O)c2ccccc12`?
HSV replic up: inactive; Dynein transport: -0.41; L major viab: 41; b-catenin transl: -6; MT stabilizer: 3

Results for COc1ccc(C)cc1NC(=O)Nc1ccc(Br)cn1 ?
HSV replic up: inactive; Dynein transport: -0.94; L major viab: 2; MT stabilizer: 3

What do the screens show for `CCCn1c(N2CCN(Cc3ccc(Cl)cc3)CC2)nc2ccccc21`?
HSV replic up: inactive; Dynein transport: 0.53; L major viab: 55*; b-catenin transl: 1; MT stabilizer: 2

How did O=C(NCc1ccco1)C1CCN(C(=O)c2cc3sccc3n2Cc2ccc(Cl)cc2)CC1 do in these assays?
HSV replic up: inactive; Dynein transport: -0.061; L major viab: 65*; MT stabilizer: 3

What do the screens show for `Cn1c(-c2ccc(F)cc2)cnc1NCc1ccc(C#N)cc1`?
HSV replic up: inactive; Dynein transport: -0.9; L major viab: 92*; b-catenin transl: -6; MT stabilizer: 1

Results for O=C(CSc1nc2c(sc3ccccc32)c(=O)n1Cc1ccccc1)NCC1CCCO1 (centres undefined) ?
HSV replic up: inactive; Dynein transport: 2.4; L major viab: 0; MT stabilizer: 2

What do the screens show for `CC1CN(C2CCN(S(=O)(=O)Cc3ccccc3)CC2)CC(C)O1` (centres undefined)?
HSV replic up: inactive; Dynein transport: -0.073; L major viab: 91*; b-catenin transl: -8; MT stabilizer: 2

Results for O=C(O)c1ccccc1NSc1ccccc1[N+](=O)[O-] ?
HSV replic up: inactive; Dynein transport: 1.1; L major viab: -1; b-catenin transl: 1; MT stabilizer: 1

How did Cc1cccc(N2CCN(C(=O)c3ccc(Cl)c(S(=O)(=O)NCc4ccco4)c3)CC2)c1C do in these assays?
Dynein transport: 2.4; L major viab: 42; b-catenin transl: 1; MT stabilizer: 42*

Screening data (PubChem BioAssay)
